Fold change (FC) and EC50 data for 2 compounds are collected here from ChEMBL document CHEMBL5543129, “Peptide Inhibitor Targeting the Extraterminal Domain in BRD4 Potently Suppresses Breast Cancer Both In Vitro and In Vivo” (J Med Chem, 2024).

Square brackets hold non-standard residues; d marks the D form. Peptide text beside a SMILES is read from it. Hyp = O=C(O)[C@@H]1C[C@@H](O)CN1; Ahx = NCCCCCC(=O)O

For assay [1], the target named is T1, von Hippel-Lindau disease tumor suppressor/Bromodomain-containing protein 4 (Homo sapiens) (UniProt O60885+P40337). Kind of assay: PROTAC activity at VHL/BDR4 ET domain in human MCF7 cells assessed as degradation by measuring fold change in remaining BRD4 level at 2.5 uM incubated for 24 hrs by immunoblotting analysis (reference value: […]). It counts as cell-based.

Assay [2] addresses T2, von Hippel-Lindau disease tumor suppressor/Bifunctional arginine demethylase and lysyl-hydroxylase JMJD6 (Homo sapiens) (UniProt P40337+Q6NYC1). The assay is described as follows: Protac activity at VHL/JMJD6 in human MCF7 cells assessed as degradation by measuring fold change in remaining JMJD6 level at 2.5 uM incubated for 24 hrs by immunoblotting analysis (reference value: […]). Format: cell-based. In general terms: In western blotting, separated proteins are transferred to a membrane and probed.

Assay [3] has as its target T2, von Hippel-Lindau disease tumor suppressor/Bifunctional arginine demethylase and lysyl-hydroxylase JMJD6 (Homo sapiens). Kind of assay: Protac activity at VHL/JMJD6 in human MCF7 cells assessed as degradation by measuring fold change in remaining JMJD6 level at 10 uM incubated for 24 hrs by immunoblotting analysis (reference value: […]). It counts as cell-based.
The target in assay [4] is T1, von Hippel-Lindau disease tumor suppressor/Bromodomain-containing protein 4 (Homo sapiens). Kind of assay: PROTAC activity at VHL/BDR4 ET domain in human MCF7 cells assessed as degradation by measuring fold change in remaining BRD4 level at 10 uM incubated for 6 hrs by immunoblotting analysis (reference value: […]). Format: cell-based.
For assay [5] the target is unchanged. Kind of assay: PROTAC activity at VHL/BDR4 ET domain in human MCF7 cells assessed as degradation by measuring fold change in remaining BRD4 level at 10 uM incubated for 12 hrs by immunoblotting analysis (reference value: […]). Format: cell-based.
For assay [6] the target is unchanged. The assay is described as follows: PROTAC activity at VHL/BDR4 ET domain in human MCF7 cells assessed as degradation by measuring fold change in remaining BRD4 level at 10 uM incubated for 24 hrs in presence of MG132 by immunoblotting analysis (reference value: […]). It counts as cell-based.
The target is the same in assay [7]. The assay is described as follows: PROTAC activity at VHL/BDR4 ET domain in human MCF7 cells assessed as degradation by measuring fold change in remaining BRD4 level at 10 uM incubated for 24 hrs in presence of TAT by immunoblotting analysis relative to TAT/TAT-PROTAC. It counts as cell-based. The procedure, abridged: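 MCF7 cells are treated with PROTAC peptide (dose series, or 10 μM over a time course, or 10 μM with or without MG132 10 μM) for up to 24 h. Comparators are TAT, TAT-PiET, or TAT-PROTAC at 10 μM. BRD4 is measured by immunoblot, normalised to β-actin; three repeats.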

In assay [8] the target is T2, von Hippel-Lindau disease tumor suppressor/Bifunctional arginine demethylase and lysyl-hydroxylase JMJD6 (Homo sapiens). Kind of assay: PROTAC activity at VHL/JMJD6 in human MCF7 cells assessed as degradation by measuring fold change in remaining JMJD6 level at 10 uM incubated for 24 hrs in presence of TAT by immunoblotting analysis relative to TAT/TAT-PROTAC. It counts as cell-based. The procedure, abridged:
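MCF7 cells were left untreated or given TAT, TAT-PROTAC, TAT-PiET or the PROTAC peptide (each 10 μM) for 24 h. Lysates were immunoblotted with β-actin for loading. Three repeats, quantified in the Supporting Table.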

Assay [9] has as its target T1, von Hippel-Lindau disease tumor suppressor/Bromodomain-containing protein 4 (Homo sapiens). Kind of assay: PROTAC activity at VHL/His-tagged BDR4 ET domain (601 to 683 residues) (unknown origin) transfected in MCF7 cells assessed as degradation by measuring fold change in remaining BRD4 level at 10 uM incubated for 24 hrs by immunoblotting analysis (reference value: […]). It counts as cell-based.

Assay [10] has the same target. Kind of assay: PROTAC activity at VHL/His-tagged BDR4 ET domain (601 to 683 residues) (unknown origin) transfected in MCF7 cells assessed as degradation by measuring fold change in remaining BRD4 level at 20 uM incubated for 24 hrs by immunoblotting analysis (reference value: […]). It counts as cell-based.
Assay [11] shares this target. Kind of assay: PROTAC activity at VHL/His-tagged BDR4 ET domain (1 to 470 residues) (unknown origin) transfected in MCF7 cells assessed as degradation by measuring fold change in remaining BRD4 level at 10 uM incubated for 12 hrs by immunoblotting analysis (reference value: […]). Format: cell-based.
Assay [12] shares this target. Kind of assay: PROTAC activity at VHL/His-tagged BDR4 ET domain (471 to 730 residues) (unknown origin) transfected in MCF7 cells assessed as degradation by measuring fold change in remaining BRD4 level at 10 uM incubated for 24 hrs by immunoblotting analysis (reference value: […]). It counts as cell-based.
The target is the same in assay [13]. The assay is described as follows: PROTAC activity at VHL/His-tagged BDR4 ET domain (471 to 730 residues) (unknown origin) transfected in MCF7 cells assessed as degradation by measuring fold change in remaining BRD4 level at 10 uM incubated for 12 hrs by immunoblotting analysis (reference value: […]). It counts as cell-based.
The target is the same in assay [14]. The assay is described as follows: PROTAC activity at VHL/His-tagged BDR4 […] (unknown origin) transfected in MCF7 cells assessed as degradation by measuring fold change in remaining BRD4 level at 5 uM incubated for 24 hrs by immunoblotting analysis (reference value: […]). It counts as cell-based.
Assay [15] shares this target. The assay is described as follows: PROTAC activity at VHL/His-tagged BDR4 […] (unknown origin) transfected in MCF7 cells assessed as degradation by measuring fold change in remaining BRD4 level at 10 uM incubated for 24 hrs by immunoblotting analysis (reference value: […]). Format: cell-based.
Assay [16] has the same target. The assay is described as follows: PROTAC activity at VHL/His-tagged BDR4 […] (unknown origin) transfected in MCF7 cells assessed as degradation by measuring fold change in remaining BRD4 level at 10 uM incubated for 12 hrs by immunoblotting analysis (reference value: […]). It counts as cell-based.
For assay [17] the target is unchanged. Kind of assay: PROTAC activity at VHL/His-tagged BDR4 ET domain (1047 to 1362 residues) (unknown origin) transfected in MCF7 cells assessed as degradation by measuring fold change in remaining BRD4 level at 20 uM incubated for 24 hrs by immunoblotting analysis (reference value: […]). Format: cell-based.
The test system of assay [18] is MCF7. The assay is described as follows: Cytotoxicity against human MCF7 cells incubated for 1 week by CellTiter 96 Aqueous One Solution based assay. Format: functional, cell-based. The following applies: MCF7, 168 h. Summed up:
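Cells (2 × 10^3/well, DMEM + 10% FBS, 37 °C, 5% CO2) treated with a concentration gradient of peptide for 1 week. MTS reagent added for 1 h, absorbance read at 490 nm, EC50 derived.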

For assay [19], the system named is BT-549. The assay is described as follows: Cytotoxicity against human BT-549 cells incubated for 1 week by CellTiter 96 Aqueous One Solution based assay. It counts as functional, cell-based. The following applies: BT-549, 168 h. The procedure, abridged: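 Cells grown in RPMI-1640 (T47D, BT549) or DMEM (MDA-MB-231) with 10% FBS, 37 °C, 5% CO2. Seeded 2 × 10^3/well, exposed to a gradient concentration of peptide for 1 week. MTS-type reagent added 20 μL per 100 μL medium, 1 h at 37 °C, absorbance read at 490 nm. EC50 derived from the concentration–response curve.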

In assay [20] the test system is MCF7. Kind of assay: Inhibition of His-tagged BRD4 ET domain to Flag-tagged JMJD6 (unknown origin) protein-protein interaction in human MCF7 cells assessed as fold decrease in His-tagged BRD4 ET level at 10 uM incubated for 12 hrs by immunoblotting assay (reference value: […]). Format: cell-based.

T1 sequence (P40337 whole entry, looked up, other chains not shown, the tested form may be a part): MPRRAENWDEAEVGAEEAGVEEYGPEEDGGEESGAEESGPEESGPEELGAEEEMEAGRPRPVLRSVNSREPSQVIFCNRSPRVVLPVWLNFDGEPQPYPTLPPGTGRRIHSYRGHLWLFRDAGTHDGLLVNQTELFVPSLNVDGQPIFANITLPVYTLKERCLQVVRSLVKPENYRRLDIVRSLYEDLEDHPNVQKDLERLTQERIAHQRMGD

Consider `CC[C@H](C)[C@H](NC(=O)[C@H](Cc1ccc(O)cc1)NC(=O)[C@@H]1C[C@@H](O)CN1C(=O)[C@H](C)NC(=O)[C@@H](NC(=O)CCCCCNC(=O)[C@H](CCC(=O)O)NC(=O)CNC(=O)[C@H](CS)NC(=O)[C@H](CCCCN)NC(=O)[C@H](Cc1ccccc1)NC(=O)[C@H](CCCCN)NC(=O)[C@H](CCC(N)=O)NC(=O)[C@H](CC(N)=O)NC(=O)[C@H](CCCNC(=N)N)NC(=O)[C@H](CCCNC(=N)N)NC(=O)[C@H](CCCNC(=N)N)NC(=O)[C@H](CCCNC(=N)N)NC(=O)[C@H](CCC(N)=O)NC(=O)[C@H](CCCNC(=N)N)NC(=O)[C@H](CCCNC(=N)N)NC(=O)[C@H](CCCCN)NC(=O)[C@H](CCCCN)NC(=O)[C@H](CCCNC(=N)N)NC(=O)CNC(=O)[C@@H](N)Cc1ccc(O)cc1)[C@@H](C)CC)C(=O)O` (H-YGRKKRRQRRRRNQKFKCGE[Ahx]IA[Hyp]YI-OH), for which the fold change (FC) in [1] was determined as 0.92; in assay [2] it was 0.91; in assay [3], 0.59; in [4] it was 0.72; in [5] it was 0.55; in assay [6], 0.96. Moreover, the fold change (FC) in assay [7] amounted to 0.63; in assay [8], 0.61; in assay [9] it was 0.47; in assay [10], 0.37; in assay [11], 1.11; in [12] it was 0.68. Besides, the fold change (FC) in [13] worked out at 0.9; in assay [14], 1.01; in [15] it was 0.91; in assay [16], 0.99; in [17] it was 1.05.
In the case of H-YGRKKRRQRRRRNQKFKCGE-OH, the EC50 in assay [18] was 8.13 µM; in assay [19], 32.3 µM. In addition, in [20], the fold change (FC) was 0.49.

For orientation: EC50 means the concentration giving half of the maximal effect.
